Measurements as given in ChEMBL document CHEMBL4689842, “EUbOPEN Chemogenomics Library wave 1” (2021).
Where “and” joins values, the source holds several entries; their conditions need not be identical. Equal values may be shown once.

What was measured:
Type in all cases: toxicity, cell-based
Fibroblast [1] = test: Multiplex assay against human fibroblast; details: 1 µM, compound concentration 1 uM
Procedure, shortened: (§1)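 With compound added, live cells were imaged on a CQ1 microscope at 37°C and 5% CO2; staining with Hoechst33342, BioTracker Green Microtubule Cytoskeleton Dye, MitoTracker Red and Annexin V Alexa Fluor 680 had been done at seeding. The CellPathfinder machine-learning gating scheme split cells into Hoechst high-intensity objects or normal cells, normal cells into healthy, pyknosed or fragmented nuclei, and pyknosed cells into mitotic or apoptotic. The tubulin, mitochondrial-mass and membrane-permeability phenotypes are per cents of healthy-nucleus cells.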

U2OS [2] = test: Multiplex assay against U2OS; details: human, 1 µM, compound concentration 1 uM; procedure, shortened: as §1
HEK-293T [3] = test: Incucyte cell viability with HEK293T; details: human, 10 µM, compound concentration 10 uM; also: filed as whole numbers so only -1 and 0 and 1 occur
U2OS [4] = test: Incucyte cell viability with U2OS; details: human, 10 µM, compound concentration 10 uM; also: filed as whole numbers so only -1 and 0 and 1 occur
Fibroblast [5] = test: Incucyte cell viability with human fibroblast; details: 10 µM, compound concentration 10 uM; also: filed as whole numbers so only -1 and 0 and 1 occur
HEK-293T [6] = test: Multiplex assay against HEK293T; details: human, 1 µM, compound concentration 1 uM; procedure, shortened: as §1;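 as to Population Tubulin-Different-Phenotype (%): share of the cells with healthy nuclei that show this phenotype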
[7] = 0 h, replicate number 1, timepoint 0 hours
[8] = 6 h, replicate number 1, timepoint 6 hours
[9] = 12 h, replicate number 1, timepoint 12 hours
[10] = 18 h, replicate number 1, timepoint 18 hours
[11] = 24 h, replicate number 1, timepoint 24 hours

Cc1cc(C)c(-n2ccn3nc(-c4cccnc4)cc23)cc1NC(=O)c1cc(C#N)cc(S(F)(F)(F)(F)F)c1 [BAY-826]
Population Apoptotic (%) (Fibroblast [1]; 12 h, replicate 1): 67% and 71%
Population Fragmented Nuclei (%) (Fibroblast [1]; 12 h, replicate 1): 37% and 21%
Population Healthy Nuclei (%) (Fibroblast [1]; 12 h, replicate 1): 48% and 63%
Population Hoechst High Intensity Objects (%) (Fibroblast [1]; 12 h, replicate 1): 11% and 19%
Population Mitochondria Different-Phenotype (%) (Fibroblast [1]; 12 h, replicate 1): 3% and 8%
Population Mitotic Cells (%) (Fibroblast [1]; 12 h, replicate 1): 32% and 28%
Population Normal (%) (Fibroblast [1]; 12 h, replicate 1): 88% and 80%
Population Pyknosed Nuclei (%) (Fibroblast [1]; 12 h, replicate 1): 14% and 15%
Total Cell Count (Fibroblast [1]; 12 h, replicate 1): 241 and 313
Population Apoptotic (%) (Fibroblast [1]; 12 h, replicate 2): 50% and 91%
Population Fragmented Nuclei (%) (Fibroblast [1]; 12 h, replicate 2): 55% and 58%
Population Healthy Nuclei (%) (Fibroblast [1]; 12 h, replicate 2): 37% and 19%
Population Hoechst High Intensity Objects (%) (Fibroblast [1]; 12 h, replicate 2): 23% and 34%
Population Membrane Permeable-Phenotype (%) (Fibroblast [1]; 12 h, replicate 2): 20% and 36%
Population Normal (%) (Fibroblast [1]; 12 h, replicate 2): 76% and 65%
Population Pyknosed Nuclei (%) (Fibroblast [1]; 12 h, replicate 2): 7% and 21%
Population Tubulin-Different-Phenotype (%) (Fibroblast [1]; 12 h, replicate 2): 30% and 54%
Total Cell Count (Fibroblast [1]; 12 h, replicate 2): 71 and 85
Population Apoptotic (%) (Fibroblast [1]; 24 h, replicate 1): 52% and 37%
Population Fragmented Nuclei (%) (Fibroblast [1]; 24 h, replicate 1): 23% and 21%
Population Healthy Nuclei (%) (Fibroblast [1]; 24 h, replicate 1): 54% and 63%
Population Hoechst High Intensity Objects (%) (Fibroblast [1]; 24 h, replicate 1): 12% and 18%
Population Mitochondria Different-Phenotype (%) (Fibroblast [1]; 24 h, replicate 1): 8% and 4%
Population Mitotic Cells (%) (Fibroblast [1]; 24 h, replicate 1): 47% and 62%
Population Normal (%) (Fibroblast [1]; 24 h, replicate 1): 87% and 81%
Population Pyknosed Nuclei (%) (Fibroblast [1]; 24 h, replicate 1): 21% and 14%
Total Cell Count (Fibroblast [1]; 24 h, replicate 1): 231 and 326
Population Fragmented Nuclei (%) (Fibroblast [1]; 24 h, replicate 2): 54% and 59%
Population Healthy Nuclei (%) (Fibroblast [1]; 24 h, replicate 2): 35% and 19%
Population Hoechst High Intensity Objects (%) (Fibroblast [1]; 24 h, replicate 2): 36% and 28%
Population Normal (%) (Fibroblast [1]; 24 h, replicate 2): 64% and 71%
Population Pyknosed Nuclei (%) (Fibroblast [1]; 24 h, replicate 2): 10% and 20%
Population Tubulin-Different-Phenotype (%) (Fibroblast [1]; 24 h, replicate 2): 29% and 58%
Total Cell Count (Fibroblast [1]; 24 h, replicate 2): 75 and 87
Population Apoptotic (%) (U2OS [2]; 12 h, replicate 1): 68% and 80%
Population Fragmented Nuclei (%) (U2OS [2]; 12 h, replicate 1): 11% and 8%
Population Healthy Nuclei (%) (U2OS [2]; 12 h, replicate 1): 75% and 87%
Population Hoechst High Intensity Objects (%) (U2OS [2]; 12 h, replicate 1): 4%
Population Membrane Permeable-Phenotype (%) (U2OS [2]; 12 h, replicate 1): 45% and 44%
Population Mitochondria Different-Phenotype (%) (U2OS [2]; 12 h, replicate 1): 41% and 26%
Population Mitotic Cells (%) (U2OS [2]; 12 h, replicate 1): 31% and 20%
Population Normal (%) (U2OS [2]; 12 h, replicate 1): 95%
Population Pyknosed Nuclei (%) (U2OS [2]; 12 h, replicate 1): 13% and 5%
Population Tubulin-Different-Phenotype (%) (U2OS [2]; 12 h, replicate 1): 99% and 93%
Total Cell Count (U2OS [2]; 12 h, replicate 1): 168 and 105
Population Apoptotic (%) (U2OS [2]; 12 h, replicate 2): 75% and 78%
Population Fragmented Nuclei (%) (U2OS [2]; 12 h, replicate 2): 13% and 15%
Population Healthy Nuclei (%) (U2OS [2]; 12 h, replicate 2): 81% and 69%
Population Hoechst High Intensity Objects (%) (U2OS [2]; 12 h, replicate 2): 11% and 12%
Population Membrane Permeable-Phenotype (%) (U2OS [2]; 12 h, replicate 2): 36% and 35%
Population Mitochondria Different-Phenotype (%) (U2OS [2]; 12 h, replicate 2): 27% and 79%
Population Mitotic Cells (%) (U2OS [2]; 12 h, replicate 2): 25% and 21%
Population Normal (%) (U2OS [2]; 12 h, replicate 2): 88% and 87%
Population Pyknosed Nuclei (%) (U2OS [2]; 12 h, replicate 2): 15%
Population Tubulin-Different-Phenotype (%) (U2OS [2]; 12 h, replicate 2): 68% and 100%
Total Cell Count (U2OS [2]; 12 h, replicate 2): 85
Population Apoptotic (%) (U2OS [2]; 24 h, replicate 1): 50% and 85%
Population Fragmented Nuclei (%) (U2OS [2]; 24 h, replicate 1): 9%
Population Healthy Nuclei (%) (U2OS [2]; 24 h, replicate 1): 82% and 53%
Population Hoechst High Intensity Objects (%) (U2OS [2]; 24 h, replicate 1): 5%
Population Membrane Permeable-Phenotype (%) (U2OS [2]; 24 h, replicate 1): 36% and 51%
Population Mitochondria Different-Phenotype (%) (U2OS [2]; 24 h, replicate 1): 44% and 78%
Population Normal (%) (U2OS [2]; 24 h, replicate 1): 94%
Population Tubulin-Different-Phenotype (%) (U2OS [2]; 24 h, replicate 1): 63%
Total Cell Count (U2OS [2]; 24 h, replicate 1): 134 and 155
Population Apoptotic (%) (U2OS [2]; 24 h, replicate 2): 80% and 70%
Population Fragmented Nuclei (%) (U2OS [2]; 24 h, replicate 2): 19% and 10%
Population Healthy Nuclei (%) (U2OS [2]; 24 h, replicate 2): 50% and 78%
Population Hoechst High Intensity Objects (%) (U2OS [2]; 24 h, replicate 2): 13% and 9%
Population Membrane Permeable-Phenotype (%) (U2OS [2]; 24 h, replicate 2): 56% and 28%
Population Mitotic Cells (%) (U2OS [2]; 24 h, replicate 2): 19% and 30%
Population Normal (%) (U2OS [2]; 24 h, replicate 2): 87% and 90%
Population Pyknosed Nuclei (%) (U2OS [2]; 24 h, replicate 2): 29% and 11%
Population Tubulin-Different-Phenotype (%) (U2OS [2]; 24 h, replicate 2): 100% and 48%
Total Cell Count (U2OS [2]; 24 h, replicate 2): 100 and 98
Growth Rate (HEK-293T [3]; [7]): 0
Growth Rate (HEK-293T [3]; [8]): 0
Growth Rate (HEK-293T [3]; [9]): 0
Growth Rate (HEK-293T [3]; [10]): 0
Growth Rate (HEK-293T [3]; [11]): 0
Growth Rate (U2OS [4]; 0 h, replicate number 2, timepoint 0 hours): 0
Growth Rate (U2OS [4]; [8]): 1
Growth Rate (U2OS [4]; [9]): 0
Growth Rate (U2OS [4]; [10]): 0
Growth Rate (U2OS [4]; [11]): 0
Growth Rate (Fibroblast [5]; [7]): 0
Growth Rate (Fibroblast [5]; [8]): 1
Growth Rate (Fibroblast [5]; [9]): 1
Growth Rate (Fibroblast [5]; [10]): 1
Growth Rate (Fibroblast [5]; [11]): 1
Population Apoptotic (%) (HEK-293T [6]; 12 h, replicate 1): 30%
Population Fragmented Nuclei (%) (HEK-293T [6]; 12 h, replicate 1): 14% and 17%
Population Healthy Nuclei (%) (HEK-293T [6]; 12 h, replicate 1): 56% and 57%
Population Hoechst High Intensity Objects (%) (HEK-293T [6]; 12 h, replicate 1): 14% and 13%
Population Membrane Permeable-Phenotype (%) (HEK-293T [6]; 12 h, replicate 1): 36% and 23%
Population Mitochondria Different-Phenotype (%) (HEK-293T [6]; 12 h, replicate 1): 25% and 17%
Population Mitotic Cells (%) (HEK-293T [6]; 12 h, replicate 1): 69%
Population Normal (%) (HEK-293T [6]; 12 h, replicate 1): 85% and 86%
Population Pyknosed Nuclei (%) (HEK-293T [6]; 12 h, replicate 1): 28% and 24%
Population Tubulin-Different-Phenotype (%) (HEK-293T [6]; 12 h, replicate 1): 93% and 58%
Total Cell Count (HEK-293T [6]; 12 h, replicate 1): 624 and 510
Population Fragmented Nuclei (%) (HEK-293T [6]; 12 h, replicate 2): 4% and 6%
Population Healthy Nuclei (%) (HEK-293T [6]; 12 h, replicate 2): 75% and 83%
Population Hoechst High Intensity Objects (%) (HEK-293T [6]; 12 h, replicate 2): 3%
Population Membrane Permeable-Phenotype (%) (HEK-293T [6]; 12 h, replicate 2): 34% and 17%
Population Mitochondria Different-Phenotype (%) (HEK-293T [6]; 12 h, replicate 2): 32% and 19%
Population Mitotic Cells (%) (HEK-293T [6]; 12 h, replicate 2): 79% and 93%
Population Normal (%) (HEK-293T [6]; 12 h, replicate 2): 96%
Population Pyknosed Nuclei (%) (HEK-293T [6]; 12 h, replicate 2): 20% and 9%
Population Tubulin-Different-Phenotype (%) (HEK-293T [6]; 12 h, replicate 2): 98% and 82%
Total Cell Count (HEK-293T [6]; 12 h, replicate 2): 1184 and 1372
Population Apoptotic (%) (HEK-293T [6]; 24 h, replicate 1): 35% and 25%
Population Fragmented Nuclei (%) (HEK-293T [6]; 24 h, replicate 1): 12% and 11%
Population Healthy Nuclei (%) (HEK-293T [6]; 24 h, replicate 1): 66% and 76%
Population Hoechst High Intensity Objects (%) (HEK-293T [6]; 24 h, replicate 1): 12% and 7%
Population Membrane Permeable-Phenotype (%) (HEK-293T [6]; 24 h, replicate 1): 33% and 20%
Population Mitochondria Different-Phenotype (%) (HEK-293T [6]; 24 h, replicate 1): 28% and 16%
Population Mitotic Cells (%) (HEK-293T [6]; 24 h, replicate 1): 64% and 75%
Population Normal (%) (HEK-293T [6]; 24 h, replicate 1): 87% and 92%
Population Pyknosed Nuclei (%) (HEK-293T [6]; 24 h, replicate 1): 20% and 12%
Population Tubulin-Different-Phenotype (%) (HEK-293T [6]; 24 h, replicate 1): 95% and 76%
Total Cell Count (HEK-293T [6]; 24 h, replicate 1): 622 and 545
Population Apoptotic (%) (HEK-293T [6]; 24 h, replicate 2): 9% and 14%
Population Healthy Nuclei (%) (HEK-293T [6]; 24 h, replicate 2): 78% and 68%
Population Hoechst High Intensity Objects (%) (HEK-293T [6]; 24 h, replicate 2): 4%
Population Membrane Permeable-Phenotype (%) (HEK-293T [6]; 24 h, replicate 2): 22% and 17%
Population Mitotic Cells (%) (HEK-293T [6]; 24 h, replicate 2): 90% and 85%
Population Normal (%) (HEK-293T [6]; 24 h, replicate 2): 95%
Population Tubulin-Different-Phenotype (%) (HEK-293T [6]; 24 h, replicate 2): 87%
Total Cell Count (HEK-293T [6]; 24 h, replicate 2): 2013 and 1166
